Measurements taken from PMC6447450 (Structure (London, England : 1993), 2019).
“Also recorded” adds a separate entry of the source. Each block holds one substance with its values, some of them ahead of it.

Tests used:
[1] = test system: Bfl-1, Mcl-1, Bcl-xL, Bcl-w, and Bcl-2; assay: Yeast-surface display FACS binding to five Bcl-2 family paralogs; set-up: species or system human; conditions: for selectivity of Mcl-1 binders among Bcl-2 family paralogs (in words): Mcl-1 versus Bfl-1, Bcl-xL
Procedure, shortened: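 Myc-tagged human Mcl-1 (172-327), Bfl-1 (1-151), Bcl-2 (1-217), Bcl-w (1-164) and Bcl-xL (1-209) tested at 1000, 100, 10 and 1 nM on peptide-displaying yeast induced in galactose medium for 20-24 hr at 30 °C. Display detected with anti-HA and bound target with anti-c-myc (15 min, 4 °C), then APC anti-mouse and PE anti-rabbit (15 min, 4 °C, dark). Read-out: FACS median binding signal of expression-positive cells.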

Bfl-1 = target: T1, Bfl-1 (Homo sapiens, UniProt Q16548); assay: Yeast-surface display FACS binding to Bfl-1
T1 sequence (Q16548 1-151): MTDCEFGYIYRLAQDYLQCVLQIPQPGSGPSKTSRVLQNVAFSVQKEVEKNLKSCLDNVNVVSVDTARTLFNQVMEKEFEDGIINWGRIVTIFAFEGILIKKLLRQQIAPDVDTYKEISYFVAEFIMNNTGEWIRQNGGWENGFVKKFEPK

Mcl-1 = Mcl-1 (Homo sapiens, UniProt Q07820); assay: Yeast-surface display FACS binding to Mcl-1
Mcl-1, sequence (Q07820 172-327): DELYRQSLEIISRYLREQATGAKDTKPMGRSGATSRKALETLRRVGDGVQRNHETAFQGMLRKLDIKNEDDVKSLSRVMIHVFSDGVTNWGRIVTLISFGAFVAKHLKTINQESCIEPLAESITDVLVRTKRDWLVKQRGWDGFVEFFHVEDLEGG

Substance: APKEKEVARTLIKIGEEINEALK- [dM5]
selectivity of Mcl-1 binders among Bcl-2 family paralogs (in words) ([1]; yeast-surface display): selective

Substance: APKEKEVAETLRKIGEEINEALK- [dM1]
selectivity of Mcl-1 binders among Bcl-2 family paralogs (in words) ([1]; yeast-surface display): selective

Substance: -SYIDKIADLIDKVVEEINSKLE- [dF6]
binding to target Bfl-1 (in words) (Bfl-1): did not bind to their targets with high affinity; also recorded: did not bind tightly to Bfl-1

selectivity for Bfl-1 ([1]; Bfl-1 versus Mcl-1, Bcl-xL, yeast-surface display): > 100 fold
Substance: -QWVREIAAGLRRAADDVNAQVER [FS2, reference compound]

Substance: APYLEQVARTLLHIGMEINEALR- [dM6]
binding to target Mcl-1 (in words) (Mcl-1): did not bind to their targets with high affinity
binding to Bcl-2 family members (in words) ([1]; yeast-surface display FACS, Bfl-1, Mcl-1, Bcl-xL): not binding to any of the Bcl-2 family members we tested
